Compounds with a hit are over-represented: about 1.3% of the library has one in this group of screens.
S100A4 MyoIIA = inhibitors of S100A4-myosin IIA peptide binding, primary screen, biochemical, fluorescence polarization, TAMRA-MyoIIA peptide; Protein S100-A4 (Homo sapiens), P26447; 0.14% of 360,000 active; inhibition, % at 10.7 µM;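 active means mean inhibition of at least 70% across replicates, with every replicate also reaching that level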
Target sequence (P26447 whole entry, looked up): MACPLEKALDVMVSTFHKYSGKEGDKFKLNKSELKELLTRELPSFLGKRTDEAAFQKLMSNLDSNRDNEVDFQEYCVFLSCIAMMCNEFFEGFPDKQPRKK
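Material: S100A4 monomer protein / Buffer or medium: 50 mM HEPES pH 7.2, 10 mM CaCl2, 100 mM KCl / Times: 5 min incubation before reading / Benchmarks: neutral control DMSO, positive control TFP / Reagent: labelled myosin peptide probe, 5 nM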
AF4-AF9 inh = inhibitors of AF4 peptide binding to AF9, primary screen, biochemical, AlphaScreen, biotin-AF4 peptide, FLAG-AF9, single point | Protein AF-9 (Homo sapiens), P42568 | inhibition, % at 10 µM | 0.47% of 350,000 active;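 active means every replicate reaching a set inhibition limit, whatever the replicate mean, cut at about 25% in these data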;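 further: 0% = plate neutral control median and 100% = total signal loss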
RAD54 branch = inhibitors of human RAD54 branch migration, primary screen, biochemical, fluorescence, single point. RAD54 Holliday junction branch migration, FAM/BHQ fluorescence. inhibition, % at 10.4 µM. 0.14% of 360,000 active;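 active means mean normalized replicate activity at least 40 and at least half of replicates scoring 40 or more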;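 further: 0% = median of neutral control wells and 100% = median of positive control wells; inhibitors cause a drop in the FAM fluorescence signal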
RAD52 anneal inh = RAD52 DNA annealing inhibitors, primary screen, biochemical, FRET, single point, set 2; DNA repair protein RAD52 homolog (Homo sapiens), P43351; recombinant RAD52 DNA annealing, FRET fluorescence; inhibition, % at 18.7 µM; 0.46% of 360,000 active;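 active means every replicate showing at least 50% inhibition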
Target sequence (P43351 whole entry, looked up): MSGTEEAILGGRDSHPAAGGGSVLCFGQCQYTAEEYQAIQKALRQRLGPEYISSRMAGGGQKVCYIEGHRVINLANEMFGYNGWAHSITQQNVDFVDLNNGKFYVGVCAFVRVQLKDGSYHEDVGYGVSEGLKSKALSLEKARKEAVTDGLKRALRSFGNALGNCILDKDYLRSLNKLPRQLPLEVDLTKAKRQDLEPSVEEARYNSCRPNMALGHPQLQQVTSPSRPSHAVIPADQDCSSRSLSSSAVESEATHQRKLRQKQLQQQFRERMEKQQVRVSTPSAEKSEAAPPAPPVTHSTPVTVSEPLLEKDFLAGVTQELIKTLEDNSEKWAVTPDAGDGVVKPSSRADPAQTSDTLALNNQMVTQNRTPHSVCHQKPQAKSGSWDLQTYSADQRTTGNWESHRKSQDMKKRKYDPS
INS-1E GSIS act = GLuc luminescence reporter in INS-1E cells, primary screen for activators of glucose-dependent secretion of insulin; INS-1E GLuc reporter insulin secretion, 2-3 h; activation, % at 16.6 µM; 0.61% of 370,000 active; AID 743287, 2014;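 active means lowest replicate activation of at least 40%, so every replicate reaches that level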;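 further: 0% = median of neutral control wells and 100% = median of IBMX positive control wells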
An asterisk follows results filed as active; i = inactive; x = no result shown; + = active, no number.

SMILES	S100A4 MyoIIA	AF4-AF9 inh	RAD54 branch	RAD52 anneal inh	INS-1E GSIS act
CN(C)CCCN1c2ccc(O)cc2Sc2ccc(Cl)cc21	3	51*	28	49	x
Cc1ccc(S(=O)(=O)N(C)C[C@H]2OCCCC[C@@H](C)Oc3ccc(NC(=O)CCCN(C)C)cc3C(=O)N([C@@H](C)CO)C[C@H]2C)cc1	5	5	23	51*	14
C[C@H]1CCCCO[C@H](CN(C)C(=O)CCCN(C)C)[C@@H](C)CN([C@@H](C)CO)C(=O)c2cc(NC(=O)Cc3ccccc3)ccc2O1	4	-3	6	24	10
C[C@H]1CN([C@@H](C)CO)C(=O)c2cc(NC(=O)Cn3cnnn3)ccc2O[C@@H]1CN(C)S(=O)(=O)c1ccc(F)cc1	-3	-3	-5	-10	9
CCc1c(C(=O)Nc2ccc(C)c(C)c2)[nH]c(C)c1C(C)=O	0	-2	1	-10	114*
C[C@@H]1CN([C@@H](C)CO)C(=O)c2cc(NC(=O)c3ccncc3)ccc2O[C@@H]1CN(C)Cc1ccccc1	1	-1	-4	6	15
C[C@H](CO)N1C[C@H](C)[C@H](CN(C)S(=O)(=O)c2ccc(Cl)cc2)OCCCC[C@H](C)Oc2ccc(NC(=O)CCCN(C)C)cc2C1=O	-15	14	5	42	1
O=C1C=C(N2CCOCC2)c2cccc3cccc1c23	83*	8	1	i	-7
Cc1nc2ncccn2c1-c1csc(Nc2ccccc2)n1	-1	-15	x	-1	x
C[C@H]1CN([C@@H](C)CO)C(=O)c2cc(-c3cccc(F)c3)cnc2O[C@@H]1CN(C)C	-20	0	8	11	14
CCn1cnc2cc(NCc3ccc(N(C)C)cc3)ccc21	-11	19	10	3	-32
CCOC(=O)c1[nH]c2cc(OC)c(OC)cc2c1NC(=O)c1ccc2c(c1)OCO2	x	x	x	x	69*
CCSc1nc2cc(OC)c(OC)cc2c(=O)n1CC	x	x	5	x	69*
C[C@@H]1CN([C@H](C)CO)C(=O)c2c(c3ccccc3n2C)-c2ccccc2CO[C@H]1CN(C)C(=O)CCN(C)C	8	3	4	57*	1
C[C@@H]1CCCCO[C@H](CN(C)Cc2ccc(C(F)(F)F)cc2)[C@H](C)CN([C@@H](C)CO)C(=O)c2cc(NC(=O)NC3CCCCC3)ccc2O1	-9	0	4	-4	-13
COc1ccc(CCNC(N)=S)cc1OC	x	x	-2	x	53*
COc1ccc(S(=O)(=O)Nc2ccc3c(c2)OC[C@@H](C)NC[C@H](C)[C@H](OC)CN(C)C3=O)cc1	-9	-4	0	5	2
CC(CCC(C)C(C)(C)C)[C@@H]1CC[C@H]2C3C[C@H](OS(O)(=S)=S)[C@H]4C[C@H](OS(O)(=S)=S)[C@@H](OS(O)(=S)=S)C[C@]4(C)[C@H]3CC[C@]12C (some centres undefined) (tested in a mixture with another compound)	x	x	110*	x	x
CCc1cc(-c2n[nH]c(C)c2-c2nc3ccccc3n2C)c(O)c(CN2CCN(C)CC2)c1O	1	25*	4	17	-5
Oc1c(C(c2ccccn2)N2CCC(Cc3ccccc3)CC2)cc(Cl)c2cccnc12 (centres undefined)	4	45*	x	-5	1
Cc1cc(OC(=O)c2cc([N+](=O)[O-])ccc2Cl)c([N+](=O)[O-])c(=O)[nH]1	8	47*	-20	-4	x
O=S(=O)(c1ccc(NCCCO)nc1)N1CCOCC1	-5	-1	3	-11	49*
CCOc1nc(Nc2ccccc2F)nc(OCC)n1	5	-5	9	-2	62*
CCC(=O)N[C@@H]1C=C[C@@H](CC(=O)NCc2ccc(OC)cc2)O[C@@H]1CO	10	0	2	-5	-10
C[C@@H]1CN([C@H](C)CO)C(=O)CCCn2cc(nn2)CO[C@@H]1CN(C)Cc1ccc(-c2ccccc2)cc1	x	x	x	x	36
SMILES	S100A4 MyoIIA	AF4-AF9 inh	RAD54 branch	RAD52 anneal inh	INS-1E GSIS act
CCOC(=O)N1CCN(C(=O)c2cn(CC)c3ccc(S(=O)(=O)N4CCCC4)cc3c2=O)CC1	0	x	-8	-5	x
Cc1cc(-c2ccc(S(=O)(=O)N3CCN(C)CC3)s2)on1	-2	-1	-5	-2	43*
Cc1nn(C(=O)c2cccc([N+](=O)[O-])c2)c(C)c1Cl	-1	-1	-9	-13	63*
C[C@@H]1CN([C@@H](C)CO)C(=O)CCCn2nncc2CO[C@@H]1CN(C)CC1CC1	8	0	-6	-7	21
COc1ccccc1/C=C/c1ccc2cccc(O)c2n1	-6	27*	7	-7	-5
CC=Cc1ccc2n(c1=O)C[C@@H]1[C@@H](CO)[C@H](C(=O)Nc3nccs3)N(Cc3cc(F)ccc3F)[C@H]21 (mixture of isomers)	-6	0	0	-26	14
CCOc1ccc(NC(=O)CSc2ncc(-c3ccc(F)cc3)n2Cc2ccco2)cc1	-2	39*	x	-15	-28
CN(CCO)c1cc(Sc2nc3ccccc3s2)c2nonc2c1[N+](=O)[O-]	1	5	1	4	164*
CO[C@@H]1CN(C)C(=O)c2cc(NC(=O)C3CC3)ccc2OC[C@@H](C)N(C(=O)c2ccccc2)C[C@H]1C	5	0	-2	-9	2
CCOC(=O)C(CNc1ccc(OCc2ccccc2)cc1)NC(=O)c1ccccc1 (centres undefined)	28	1	x	-53	-25
CC1CCN(C(=O)c2[nH]cnc2C(=O)N[C@@H](C)C(=O)OCc2ccccc2)CC1	138*	-2	3	-9	2
CN(C)c1ccc2c(c1)[C@@H]1C[C@H](CC(=O)NCCN3CCCCC3)O[C@@H](CO)[C@@H]1O2	-2	15	13	40	21
N/C(=N\OC(=O)COc1ccc(Cl)cc1Cl)c1cccnc1	x	x	3	x	60*
N#CCCN(CCC#N)C(=O)C1c2ccccc2Oc2ccccc21	131*	-2	-59	i	-9
COc1ccccc1C#Cc1ccc([C@H]2[C@H](CO)N3CCCCN(C(=O)C4CCCC4)C[C@@H]23)cc1	-5	4	-1	56*	x

Bioassay records (PubChem BioAssay)
